# Test results reported in PubChem BioAssay.
# Active and inactive are the calls of the source.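 The calls were made as follows, unless noted: active = viability at or under a set limit in both replicates, limit being median viability minus 3 SD (cut at about 48% in these data, passing the limit was not always enough); inconclusive = at or under the limit in just one replicate; inactive = at or above the limit in both replicates.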
# What was measured:
# [1] = reducers of endogenous Her2 protein level, primary screen, SKBR3 breast tumor cells, AlphaScreen, ATP viability (AID 461;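 active = Her2 level under about 52% in both replicate screens, with viability over 70% of control, limit read from the data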;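 as to Her2 level: lower value means less Her2 protein in the cells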;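 as to viability: percent of carrier control wells set as 100% viability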); conditions: 18-24 h, measured here: SKBR3 viability, ATP luminescence, at 10 µM
# [2] = target: Receptor tyrosine-protein kinase erbB-2 (Homo sapiens) (UniProt P04626); assay: as above; conditions: 18-24 h, at 10 µM, stronger effect = lower value
# Chain of Receptor tyrosine-protein kinase erbB-2 (Homo sapiens) (P04626 whole entry, looked up): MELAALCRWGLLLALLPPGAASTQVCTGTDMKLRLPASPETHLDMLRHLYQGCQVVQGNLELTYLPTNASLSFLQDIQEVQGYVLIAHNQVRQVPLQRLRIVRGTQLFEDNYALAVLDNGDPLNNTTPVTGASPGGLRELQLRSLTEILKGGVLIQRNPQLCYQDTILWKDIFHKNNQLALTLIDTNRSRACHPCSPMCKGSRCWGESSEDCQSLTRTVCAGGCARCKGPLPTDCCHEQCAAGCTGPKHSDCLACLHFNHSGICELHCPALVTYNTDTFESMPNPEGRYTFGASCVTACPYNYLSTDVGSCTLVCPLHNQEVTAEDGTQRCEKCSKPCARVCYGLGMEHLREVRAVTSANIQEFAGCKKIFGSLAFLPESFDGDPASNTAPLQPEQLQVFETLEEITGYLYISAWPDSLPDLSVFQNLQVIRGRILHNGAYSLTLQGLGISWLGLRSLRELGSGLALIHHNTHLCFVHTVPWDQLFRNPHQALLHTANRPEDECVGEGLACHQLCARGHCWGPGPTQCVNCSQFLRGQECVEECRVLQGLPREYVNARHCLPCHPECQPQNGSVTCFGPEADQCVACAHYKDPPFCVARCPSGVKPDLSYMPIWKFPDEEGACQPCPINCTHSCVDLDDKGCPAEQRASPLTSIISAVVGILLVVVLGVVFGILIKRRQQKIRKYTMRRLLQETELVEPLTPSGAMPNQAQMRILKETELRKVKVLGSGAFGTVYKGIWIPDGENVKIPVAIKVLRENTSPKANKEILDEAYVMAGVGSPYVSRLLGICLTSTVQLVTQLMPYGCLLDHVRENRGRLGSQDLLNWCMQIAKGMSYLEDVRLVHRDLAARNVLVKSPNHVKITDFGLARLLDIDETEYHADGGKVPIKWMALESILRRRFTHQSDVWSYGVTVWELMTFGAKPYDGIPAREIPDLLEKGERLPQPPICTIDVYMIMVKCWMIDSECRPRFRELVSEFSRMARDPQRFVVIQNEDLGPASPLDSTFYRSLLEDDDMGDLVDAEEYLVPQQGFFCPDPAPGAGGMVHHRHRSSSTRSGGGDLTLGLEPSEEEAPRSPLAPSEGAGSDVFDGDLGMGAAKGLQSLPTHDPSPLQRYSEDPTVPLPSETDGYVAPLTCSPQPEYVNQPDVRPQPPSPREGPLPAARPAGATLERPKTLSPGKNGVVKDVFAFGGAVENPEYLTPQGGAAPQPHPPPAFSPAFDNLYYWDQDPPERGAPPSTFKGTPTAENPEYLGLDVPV
# [3] = SK-BR-3 cell growth inhibitors, pilot screen, 24 h, human (AID 572;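 active = viability at or below 10% of carrier control in both of two separate runs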;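 also: compound exposure lasted between 18 and 24 h rather than exactly 24 h; 100% = carrier-treated control wells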); conditions: SK-BR-3 viability, CellTiter-Glo luminescence, at 10 µM, stronger effect = lower value
# [4] = HUVEC growth inhibition – cell-based, human, primary screen (AID 575;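 active = viability at or below 30% in both replicate assays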;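 also: 100% = median of untreated cell wells with 0.1% DMSO on each plate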); conditions: HUVEC proliferation, CellTiter-Glo luminescence, 72 h; at 10 µM; stronger effect = lower value
# Summary of the method: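 Test system: primary human umbilical vein endothelial cells; medium: endothelial basal medium with 2% FBS plus growth supplements; dosing: 10 µM compound only; times: 72 h treatment at 37 °C; signal: CTG luminescence; read-out: % viability relative to median vehicle-well signal on each plate; control set: vehicle and MePR control wells; plate: 384-well, collagen-coated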
# [5] = growth inhibitors of H69AR lung tumor, primary screen, human, duplicate replicates (AID 580); conditions: H69AR lung tumor cells viability, ATP luminescence, 72 h; at 10 µM; stronger effect = lower value;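 also: 100% = mean luminescence of untreated wells and 0% = no signal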
# [6] = reversal of MRP1-mediated doxorubicin resistance, pilot screen, H69AR cells, doxorubicin co-treatment (AID 601;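 active = viability loss from added drug above about 55%, and viability with drug at most 40%, in both replicates, limit read from the data, passing the limit was not always enough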); conditions: CellTiter-Glo, 72 h, at 10 µM; for differential viability (reversal): stronger effect = higher value
# [7] = 384-well plate pilot, post-Golgi transport modulator project, inhibition of yeast transport mutant growth (AID 636; in the data active = inhibition above about 31%); conditions: absorbance 615 nm, about 18 h, stronger effect = higher value
# [8] = growth suppression of yeast trafficking mutant, preliminary HTS, modulators of trafficking downstream of Golgi apparatus project, 1536-format plate, OD 615 nm (AID 637; in the data active = inhibition above about 30%); conditions: yeast transport mutant growth, absorbance 615 nm, 18 h; stronger effect = higher value
# [9] = H69AR cells + 2 uM doxorubicin, measured here: viability with 2 uM doxorubicin, stronger effect = lower value
# [10] = H69AR cells, compound alone cytotoxicity
Compound,viability [1] [%],Her2 level [2],viability [3],viability [4],viability [5],differential viability (reversal) ([6]; H69AR cells + 2 uM doxorubicin),"viability [6, 9] [%]","viability [6, 10] [%]",inhibition [7],inhibition [8]
CCCCn1c(SCC(=O)N2CC(=O)Nc3ccccc32)nnc1-c1ccoc1C,86.5,85.5% (inactive),86.5% (inactive),97.5% (inactive),96.7% (inactive),4.84% (inactive),91.8,96.7,2.67% (inactive),-8.55% (inactive)
COc1cc(C2C(C#N)=C(N)OC3=C2C(=O)CC(C)(C)C3)ccc1OC(=O)N1CCOCC1 (stereo not given),84.5,94.5% (inactive),84.5% (inactive),97.6% (inactive),98.8% (inactive),4.58% (inactive),94.2,98.8,1.49% (inactive),-7.54% (inactive)
COc1cc(OC)c(OC)cc1CN(C)CCc1ccccn1,104,107% (inactive),104% (inactive),96.7% (inactive),86.9% (inactive),-4.87% (inactive),91.8,86.9,-1.79% (inactive),7% (inactive)
Cc1nc(-c2cccc(N)c2)cs1,103,94.5% (inactive),103% (inactive),84.3% (inactive),103% (inactive),6.14% (inactive),96.8,103,-1.33% (inactive),-2.3% (inactive)
CC(=O)N1CCc2cc(Br)cc(S(=O)(=O)NCCCN3CCCC(C)C3)c21 (stereo not given),83,93% (inactive),83% (inactive),89.9% (inactive),91.8% (inactive),0.035% (inactive),91.7,91.8,-2.57% (inactive),-3.93% (inactive)
OCCNc1nc2ccc(Cl)cc2[nH]1,84,100% (inactive),84% (inactive),108% (inactive),107% (inactive),9.03% (inactive),97.9,107,-6.89% (inactive),5.08% (inactive)
Cc1c(C(=O)NCc2cccnc2)oc2ccc(S(=O)(=O)N3CCCCC3)cc12,71.5,89% (inactive),71.5% (inactive),65.6% (inactive),70.5% (inactive),-20.9% (inactive),91.4,70.5,-0.39% (inactive),4.1% (inactive)
COc1cc(NC(=O)Cc2nn(C)c(=O)c3ccccc23)cc(OC)c1,87.5,91.5% (inactive),87.5% (inactive),73% (inactive),84.3% (inactive),-2.83% (inactive),87.1,84.3,-2.24% (inactive),-2.9% (inactive)
COc1ccccc1NC(=O)c1nnn(CC(=O)Nc2ccccc2)c1N,106,81% (inactive),106% (inactive),70.5% (inactive),90.7% (inactive),-6.95% (inactive),97.6,90.7,-5.47% (inactive),-1.31% (inactive)
CC(=O)Nc1ccc(S(=O)(=O)N2CCN(C(C)CCc3ccccc3)CC2)cc1 (stereo not given),74,98.5% (inactive),74% (inactive),97.8% (inactive),96.6% (inactive),5.17% (inactive),91.4,96.6,-4.8% (inactive),-1.29% (inactive)
COC(=O)Nc1ccc(S(=O)(=O)N(C)CC(F)(F)C(F)F)cc1,107,102% (inactive),107% (inactive),107% (inactive),93.1% (inactive),-1.14% (inactive),94.2,93.1,-6.05% (inactive),1.8% (inactive)
O=C(NCc1ccccc1)C1CCN(S(=O)(=O)N2CCCCCC2)CC1,85,106% (inactive),85% (inactive),109% (inactive),96.7% (inactive),3.6% (inactive),93.1,96.7,6.49% (inactive),-6.23% (inactive)
CCn1c(=O)cc(SCC(=O)N2CCOCC2)c2ccccc21,92,75% (inactive),92% (inactive),63.1% (inactive),85.4% (inactive),17.4% (inactive),68,85.4,-6.05% (inactive),-3.45% (inactive)
C=CCn1c(COc2ccccc2F)nnc1SCC(=O)N1CC(=O)Nc2ccccc21,92,104% (inactive),92% (inactive),109% (inactive),92.2% (inactive),2.88% (inactive),89.3,92.2,-4.46% (inactive),51.5% (active)
O=C(Nc1nccs1)c1ccc(COc2ccccc2Br)o1,118,91.5% (inactive),118% (inactive),50.3% (inactive),80.9% (inactive),-2.83% (inactive),83.7,80.9,-2.27% (inactive),-7.26% (inactive)
CCN1CCc2c(C#N)c(N3CCOCC3)nc(NCc3ccccc3)c2C1,84.5,88% (inactive),84.5% (inactive),88.4% (inactive),81.3% (inactive),3.46% (inactive),77.8,81.3,-6.03% (inactive),-4.76% (inactive)
